# Screens from PubChem BioAssay.
# Compounds with a hit are over-represented: about 3.7% of the library has one in this group of screens.
# KCNQ1 act: potentiates or activates the human KCNQ1 potassium channel; AID 2648; 0.35% of 310,000 active; B-score at 10 µM; CHO-K1 KCNQ1, thallium flux FluxOR fluorescence; active compounds read high;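 active = fluorescence ratio B-score, a plate-corrected score, at least three library SD, with initial intensity B-score within 5 SD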
#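 Schedule – 37 °C overnight plating, 90-min dark dye load, 20-min compound pretreatment · System – stable KCNQ1 CHO-K1 line · Probe or stimulus – thallium- and potassium-containing depolarizing buffer · Measured by – kinetic FluxOR fluorescence, 10 s baseline plus 110 s post-stimulus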
# KCNK3 block: human KCNK3 channel inhibition, primary screen. O14649. CHO-KCNK3 thallium flux, FluxOR fluorescence; active compounds read low. B-score at 10 µM. 0.84% of 340,000 active. AID 602410;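 active = B-score under library mean minus 4 SD, starting fluorescence ratio at most library mean plus 5 SD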;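 note: more negative B-score means stronger inhibition of thallium flux through KCNK3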
# KCNK9 block: human KCNK9 channel inhibition. Q9NPC2. HEK293 KCNK9, FluxOR thallium flux fluorescence; active compounds read low. B-score at 10 µM. 1.2% of 310,000 active;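 active = ratio B-score over 3 SD below the library mean, with starting fluorescence within 5 SD of its mean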;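 note: negative B-score means less thallium flux so channel inhibition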
# Kir21 block: blocks the mouse Kir2.1 inward-rectifier potassium channel; P35561; HEK293-Kir2.1, FluxOR thallium flux fluorescence; active compounds read low; B-score at 10 µM; 0.85% of 310,000 active; AID 1672;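 active = fluorescence ratio B-score at or below minus 3 SD of library scores, with starting-brightness B-score within 2 SD, cut at about -4.2 in these data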;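 note: channel flux triggered by added potassium and thallium sulfate stimulus; B-score of peak minus minimum fluorescence over baseline after thallium stimulus; more negative B-score means stronger Kir2.1 block with less thallium influx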
# Target sequence (P35561 whole entry, looked up): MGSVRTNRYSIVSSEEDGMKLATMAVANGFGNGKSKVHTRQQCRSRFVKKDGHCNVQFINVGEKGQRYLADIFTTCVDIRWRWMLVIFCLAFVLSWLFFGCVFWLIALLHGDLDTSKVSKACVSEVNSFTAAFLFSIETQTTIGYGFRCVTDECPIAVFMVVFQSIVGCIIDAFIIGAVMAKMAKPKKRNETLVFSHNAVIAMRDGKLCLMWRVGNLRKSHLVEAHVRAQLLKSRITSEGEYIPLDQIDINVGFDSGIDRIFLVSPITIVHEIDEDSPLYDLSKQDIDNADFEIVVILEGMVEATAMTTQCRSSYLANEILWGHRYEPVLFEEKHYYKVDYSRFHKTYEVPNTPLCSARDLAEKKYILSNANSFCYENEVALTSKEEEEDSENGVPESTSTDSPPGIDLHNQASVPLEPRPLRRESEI
# hERG protect: shields human hERG channel from block by proarrhythmic agents; Q12809; CHO-hERG, FluxOR thallium flux, dofetilide IC70 present; activation (rescue from dofetilide block), less the hit threshold, % at 10 µM; 0.51% of 310,000 active; AID 1511;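 active = activation above the mean of controls blocked by dofetilide plus 5 SD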;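 note: thallium influx through hERG after potassium depolarization seen as dye fluorescence rise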
# KCNQ1 inh: inhibitors of human KCNQ1 potassium channel; P51787; 1.3% of 310,000 active; AID 2642; B-score at 10 µM; CHO-K1 KCNQ1, FluxOR thallium flux fluorescence; active compounds read high;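 active = compounds whose thallium flux B-score, printed positive for inhibition, exceeds three library SD while starting fluorescence stays within three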;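 note: channel opened by potassium depolarization with thallium stimulus after 20 min compound exposure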
# * hit, by the source's call; i = inactive; x = not tested or not shown.
SMILES,KCNQ1 act,KCNK3 block,KCNK9 block,Kir21 block,hERG protect,KCNQ1 inh
COC(=O)C(NC(=O)c1ccc(F)cc1)(Nc1ncc(S(=O)(=O)c2ccc([N+](=O)[O-])cc2)s1)C(F)(F)F (stereo unspecified),i,i,i,1.49,-20.9,7*
CCc1ccc(C2=CC(c3cc(Br)ccc3F)n3ncnc3N2)cc1 (stereo unspecified),x,-8.89*,x,x,x,x
Cc1ccc(NC(=O)c2c(Cl)n(C)c3ccccc23)cc1,i,i,-7.14*,0.98,-3.5,i
CC(C)CCNC(=O)C(c1ccc(O)cc1)N(C(=O)C1COc2ccccc2O1)c1cccc(O)c1 (stereo unspecified),i,i,i,-1.09,-13.1,7*
CCOC(=O)C(=NC(C)CC)NNc1ccc(Br)cc1 (stereo unspecified),i,i,i,-0.7,-2.4,i
Cc1ccccc1NS(=O)(=O)c1cc(C(=O)NCCSC2CCCCC2)ccc1C,i,i,-8.03*,0,-6.9,i
CCOC(=O)C1(CCc2ccccc2)CCN(Cc2ccc(O)cc2)CC1,i,i,i,-4.46*,-31.4,i
C=CCn1c(SCC(=O)O)nc2sc(CC)cc2c1=O,i,i,i,0.41,-4.7,i
CN=C1S/C(=C\c2ccc(N3CCCC3)c(F)c2)C(=O)N1C,i,i,i,-0.77,-7.6,11*
CC(C)N1CC=C2C(C#N)=C(N)C(C#N)(C#N)[C@H](c3ccoc3)[C@H]2C1,i,x,i,-4.26,-12.5,7*
CSc1ccc(C(=O)C2CCCN(C(=O)CCc3c(C)nn(C)c3C)C2)cc1 (stereo unspecified),i,i,i,-1.17,-7.8,i
CCOc1cccc(C2/C(=C(/O)c3ccc4c(c3)CC(C)O4)C(=O)C(=O)N2Cc2cccnc2)c1 (stereo unspecified),i,i,i,0.54,-8.2,i
COc1cc2c(cc1OC)CN(C(=O)c1nn(Cc3ccccc3)c(=O)c3ccccc13)CC2,x,-9.27*,x,x,x,x
Cc1csc(=O)n1CCC(=O)OCC(=O)c1c(N)n(CC(C)C)c(=O)n(C)c1=O,i,i,i,2.01,-20.8,i
Cc1ccc(C)c(OCC(=O)N/N=C/c2c(C)nn(-c3ccccc3)c2Cl)c1C,i,i,i,-4.37*,-10.2,i
OC(CNCc1ccccc1)(c1ccccc1)c1ccccc1,i,i,i,-4.59*,-10.5,i
CCSc1ccccc1C(=O)NCCc1ccccc1,i,i,i,-0.67,-10.5,i
CCOc1ccc(OCCC(=O)OCC(=O)NCc2ccccc2)cc1,i,i,i,0.03,-8.0,i
CCCCCCCCNC1=CC(=O)CC(C)(C)C1,i,i,i,-0.78,-9.5,i
CCOC(=O)c1sc(NC(=O)c2cc(-c3ccccc3)nc3ccccc23)c(C#N)c1C,i,i,i,-3.06,-35.2,8*
COc1ccc(CCNCC(O)COc2cccc(Br)c2)cc1 (stereo unspecified),i,i,i,-8.74*,-9.9,i
NC(=NCCc1ccccc1)NS(=O)(=O)c1cccs1,i,i,i,0.6,-8.2,i
OCCNCc1ccc(OCc2ccc(Cl)cc2Cl)cc1,i,i,i,-7.48*,-18.0,i
CCN(CC)c1ccc(/C=C/c2ccc3ccc(OC)cc3[n+]2CC)cc1,i,-13.1*,-7.11*,-15.9*,-40.6,i
COc1ccc(N2CCCn3c2nc2c3c(=O)n(CCc3ccccc3)c(=O)n2C)cc1,i,i,i,-0.68,-6.7,i
SMILES,KCNQ1 act,KCNK3 block,KCNK9 block,Kir21 block,hERG protect,KCNQ1 inh
COc1cc(/C=C2\SC(=S)NC2=O)ccc1OS(=O)(=O)c1ccccc1,26*,x,i,0.04,-12.1,i
O=C(COC(=O)c1cc(Cl)ccc1[N+](=O)[O-])NCc1ccc(Cl)cc1Cl,i,i,-7.3*,1.16,-9.9,i
Cc1ccc(S(=O)(=O)N2CCC(Oc3cccc(C(F)(F)F)c3)CC2)cc1,i,i,i,-0.07,-7.8,i
Oc1cccc(/C=N/N(Cc2ccccc2)c2ccccc2)c1,i,i,-7.19*,-0.42,-15.3,6*
CCO[C@H]1OC(C(N)=O)=C[C@@H](C2CC2)[C@@H]1CCCO,i,x,i,0.3,-2.0,i
CCN(CC)CCN(C(=O)c1ccc(Br)s1)c1nc2cc3c(cc2s1)OCCO3,i,i,i,1.15,-19.8,i
